Data on ten compounds can be found in ChEMBL document CHEMBL1149350, “Synthesis of novel chemical probes for the study of tanshinone binding proteins” (Bioorg Med Chem Lett, 2006).

Calls of active or inactive are those of the source. No cut-off for these calls is given here.

The subject of assay [1] is RAW264.7. Kind of assay: Inhibition of TRAP activity in RANKL-induced osteoclastogenesis in RAW 264.7 cells. Type of assay: functional, cell-based. The conditions noted are these: Mus musculus. In outline: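 RAW264.7 cells seeded at 1 × 10³/well in α-MEM/10% FBS with 100 ng/ml RANKL; compounds added next day. On day 4 multinucleated cells fixed (10% formalin 10 min, 95% ethanol 1 min) and dried, then given 50 mM citrate pH 4.6 with 10 mM tartrate and 5 mM p-nitrophenylphosphate for 30 min. Stopped in 0.1 N NaOH, A410 read; triplicate; IC50 from mean % of control.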

In assay [2] the test system is RAW264.7. Nature of the assay: Antiproliferative activity against RAW 264.7 cells in RANKL-induced osteoclastogenesis. Type of assay: functional, cell-based. The following applies: Mus musculus.

On to `Cc1coc2c1C(=O)C(=O)c1c-2ccc2c1CC[C@H](OCCOC(=O)COc1cccc(C3(C(F)(F)F)N=N3)c1)C2(C)C`, for which the IC50 (usually the midpoint of a concentration-inhibition curve) was 18 µM in the assay with RAW264.7 [1] and more than 20 µM in the assay on RAW264.7 [2].
On to `Cc1coc2c1C(=O)C(=O)c1c-2ccc2c1CC[C@H](OC(=O)c1ccccc1)C2(C)C`, for which half-maximal inhibition with RAW264.7 [1] (IC50) was put at 19.1 µM. Besides, in the assay on RAW264.7 [2], the outcome was inactive.
With `Cc1coc2c1C(=O)C(=O)c1c-2ccc2c1CCCC2(C)COC(=O)COCCOC(=O)CCCCC1SCC2NC(=O)NC21` (stereo not given), the concentration for half-maximal inhibition (IC50) with RAW264.7 [1] was 12.4 µM; in the assay on RAW264.7 [2], 18.3 µM.
In the assay on RAW264.7 [1], `CCC(=O)O[C@H]1CCc2c(ccc3c2C(=O)C(=O)c2c(C)coc2-3)C1(C)C` returned an IC50 of 16.7 µM. Further, the result with RAW264.7 [2] was inactive.
On to `Cc1coc2c1C(=O)C(=O)c1c-2ccc2c1CCCC2(C)CO` (stereo not given) [TANSHINONE IIB], for which the IC50 is 15.6 µM in the assay with RAW264.7 [1] and more than 20 µM in the assay with RAW264.7 [2].
`Cc1coc2c1C(=O)C(=O)c1c-2ccc2c1CCCC2(C)C` [TANSHINONE IIA]: in the assay on RAW264.7 [1], the IC50 was found to be 18.2 µM. Also, the outcome in the assay on RAW264.7 [2] was inactive.
Take `Cc1coc2c1C(=O)C(=O)c1c-2ccc2c1CC[C@H](O)C2(C)C`: the results for the concentration for half-maximal inhibition (IC50) in the assay with RAW264.7 [1] and in the assay on RAW264.7 [2] were 12.8 µM and more than 20 µM, respectively.
`Cc1coc2c1C(=O)C(=O)c1c-2ccc2c1CC[C@H](OCCO)C2(C)C` showed an IC50 in the assay with RAW264.7 [1] of 10.2 µM. The outcome in the assay on RAW264.7 [2] was inactive.
Regarding `Cc1coc2c1C(=O)C(=O)c1c-2ccc2c1CC[C@H](OCCOC(=O)CCCCC1SCC3NC(=O)NC31)C2(C)C` (stereo not given in full), the figures for the IC50 with RAW264.7 [1] and in the assay with RAW264.7 [2] were 9.56 µM and 18.7 µM, respectively.
The like results for `Cc1coc2c1C(=O)C(=O)c1c-2ccc2c1CCCC2(C)COC(=O)COCCOC(=O)COc1cccc(C2(C(F)(F)F)N=N2)c1` (stereo not given) were, in that order, 15 µM and more than 20 µM.
